Among the data in ChEMBL document CHEMBL1139751, “Discovery of small molecule inhibitors of integrin alphavbeta3 through structure-based virtual screening” (Bioorg Med Chem Lett, 2006) are IC50, Activity and inhibition values, retold here.

For one assay, the target named is Integrin alpha-V/beta-3 (Homo sapiens, UniProt P05106+P06756). The experiment in a line: Inhibition of integrin alphavbeta3 mediated cell adhesion of human M21 cells to vitronectin. Type of assay: cell-based. The method, boiled down:
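Non-tissue-culture plastic 96-well plates were coated overnight with 2 µg/ml vitronectin. M21 cells were seeded with or without graded compound concentrations and allowed to adhere for 1 h at 37 °C. Adherent cells were fixed and stained, and the plates were read at 570 nm. Inhibition was calculated with compound-free wells as 100% adhesion.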

Assay [1] concerns M21. The experiment in a line: Inhibition of human M21 cell migration assessed by measuring migration distance after 16 hrs at 30 uM by scrape motility assay. The assay is classed as functional. The procedure, abridged: (§1)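 Scrape motility assay with M21 melanoma cells on vitronectin-coated plates, treated with compound at 7.5, 15.0 or 30.0 µM. Migration distance was measured by phase-contrast microscopy at 8 h or 16 h. Percent inhibition was taken against untreated cells. Means ± SD of nine determinations from three independent experiments.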

A further assay concerns HUVEC. Nature of the assay: Inhibition of bFGF-induced capillary-like structure formation in HUVECs at 30 uM after 6 hrs. Type of assay: functional, cell-based. The note with it: Homo sapiens. The procedure, abridged: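 HUVECs in ECM gel stimulated with 100 ng/ml bFGF, with or without compound, for 6 h. PBS served as the unstimulated control. Capillary-like structures were viewed by phase-contrast microscopy.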

Assay [2] concerns M21. The experiment in a line: Inhibition of human M21 cell migration after 8 hrs at 30 uM by scrape motility assay. The assay is classed as functional. The note with it: M21, 8 h. The method, boiled down:
as §1

Assay [3] deals with M21. The experiment in a line: Inhibition of human M21 cell migration assessed by measuring migration distance after 8 hrs at 7.5 uM by scrape motility assay. The assay is classed as functional. The method, boiled down: as §1
Assay [4] deals with M21. The experiment in a line: Inhibition of human M21 cell migration assessed by measuring migration distance after 8 hrs at 15 uM by scrape motility assay. The assay is classed as functional. The method, boiled down: as §1
Assay [5] concerns M21. Nature of the assay: Inhibition of human M21 cell migration assessed by measuring migration distance after 8 hrs at 30 uM by scrape motility assay. The assay is classed as functional. The procedure, abridged:
as §1

Assay [6] concerns M21. The experiment in a line: Inhibition of human M21 cell migration after 8 hrs at 15 uM by scrape motility assay. The assay is classed as functional. The note with it: M21, 8 h. The procedure, abridged:
as §1

Assay [7] deals with M21. The experiment in a line: Inhibition of human M21 cell migration after 8 hrs at 7.5 uM by scrape motility assay. The assay is classed as functional. The note with it: M21, 8 h. The procedure, abridged: as §1
In assay [8] the test system is M21. The experiment in a line: Inhibition of human M21 cell migration at 15 uM after 16 hrs by scrape motility assay. The assay is classed as functional. The note with it: M21, 16 h. The method, boiled down:
as §1

Assay [9] has as its system M21. The experiment in a line: Inhibition of human M21 cell migration at 30 uM after 16 hrs by scrape motility assay. The assay is classed as functional. The note with it: M21, 16 h. The procedure, abridged: as §1
The test system of assay [10] is M21. Nature of the assay: Inhibition of human M21 cell migration at 7.5 uM after 16 hrs by scrape motility assay. The assay is classed as functional. The note with it: M21, 16 h. The method, boiled down:
as §1

Assay [11] deals with M21. Nature of the assay: Inhibition of human M21 cell migration assessed by measuring migration distance after 16 hrs at 7.5 uM by scrape motility assay. The assay is classed as functional. The method, boiled down: as §1
The subject of assay [12] is M21. The experiment in a line: Inhibition of human M21 cell migration assessed by measuring migration distance after 16 hrs at 15 uM by scrape motility assay. The assay is classed as functional. The method, boiled down: as §1

SMILES strings stand for the structures. Calls of active or inactive are those of the source. The calls are words filed in the database; no cut-off is given here.

Integrin alpha-V/beta-3, sequence (P05106 27-788 limits assumed): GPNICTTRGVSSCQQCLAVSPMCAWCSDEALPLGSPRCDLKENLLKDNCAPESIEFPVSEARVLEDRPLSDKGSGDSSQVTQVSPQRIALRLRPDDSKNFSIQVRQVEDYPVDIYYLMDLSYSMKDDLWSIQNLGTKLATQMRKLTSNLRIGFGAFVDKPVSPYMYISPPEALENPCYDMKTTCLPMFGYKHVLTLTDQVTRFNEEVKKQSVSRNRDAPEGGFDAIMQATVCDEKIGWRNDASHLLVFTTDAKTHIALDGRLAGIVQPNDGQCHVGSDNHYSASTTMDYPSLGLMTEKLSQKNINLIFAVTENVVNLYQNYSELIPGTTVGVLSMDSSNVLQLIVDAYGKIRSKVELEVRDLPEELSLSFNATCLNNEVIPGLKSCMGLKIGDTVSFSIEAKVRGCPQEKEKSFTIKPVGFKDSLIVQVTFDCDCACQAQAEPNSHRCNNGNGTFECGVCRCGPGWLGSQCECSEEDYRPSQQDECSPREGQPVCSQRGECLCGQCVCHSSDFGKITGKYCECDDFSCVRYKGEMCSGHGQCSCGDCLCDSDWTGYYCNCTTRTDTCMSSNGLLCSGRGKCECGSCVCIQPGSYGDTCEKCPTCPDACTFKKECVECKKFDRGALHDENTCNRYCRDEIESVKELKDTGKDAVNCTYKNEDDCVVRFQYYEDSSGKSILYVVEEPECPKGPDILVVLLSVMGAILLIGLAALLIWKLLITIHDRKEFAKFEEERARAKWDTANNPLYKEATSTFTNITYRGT
Integrin alpha-V/beta-3, sequence (P06756 31-889 limits assumed): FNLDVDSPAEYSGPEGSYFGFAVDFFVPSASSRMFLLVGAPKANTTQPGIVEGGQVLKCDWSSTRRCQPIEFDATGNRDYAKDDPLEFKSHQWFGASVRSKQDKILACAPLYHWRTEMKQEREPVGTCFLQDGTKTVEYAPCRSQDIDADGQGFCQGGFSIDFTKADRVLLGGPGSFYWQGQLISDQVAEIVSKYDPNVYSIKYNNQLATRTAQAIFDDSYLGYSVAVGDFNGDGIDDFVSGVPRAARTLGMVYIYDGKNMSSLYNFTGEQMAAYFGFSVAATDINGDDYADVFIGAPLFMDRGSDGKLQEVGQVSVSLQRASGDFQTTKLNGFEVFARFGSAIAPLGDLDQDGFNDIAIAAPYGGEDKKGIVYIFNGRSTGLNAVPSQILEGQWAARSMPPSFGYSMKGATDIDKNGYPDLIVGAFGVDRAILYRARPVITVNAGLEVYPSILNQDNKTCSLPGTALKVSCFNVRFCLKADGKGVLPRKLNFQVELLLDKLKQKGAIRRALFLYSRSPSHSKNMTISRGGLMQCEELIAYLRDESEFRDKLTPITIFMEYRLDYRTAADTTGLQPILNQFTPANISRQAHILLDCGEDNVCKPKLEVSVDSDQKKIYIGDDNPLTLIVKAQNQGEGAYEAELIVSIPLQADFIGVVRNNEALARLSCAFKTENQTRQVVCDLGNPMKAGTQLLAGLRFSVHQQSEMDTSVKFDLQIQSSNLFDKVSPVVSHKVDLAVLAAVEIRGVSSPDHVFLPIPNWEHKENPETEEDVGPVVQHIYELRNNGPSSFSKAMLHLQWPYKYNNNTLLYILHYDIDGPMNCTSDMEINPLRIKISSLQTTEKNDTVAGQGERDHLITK
Integrin alpha-V/beta-3, sequence (P06756 891-1048 limits assumed): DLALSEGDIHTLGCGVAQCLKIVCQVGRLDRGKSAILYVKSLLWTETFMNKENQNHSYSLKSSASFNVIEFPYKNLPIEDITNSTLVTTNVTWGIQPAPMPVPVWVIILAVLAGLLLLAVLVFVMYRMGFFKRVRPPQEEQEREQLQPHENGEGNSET

The IC50 is the concentration needed to halve the response being measured. A lower IC50 goes with higher potency. Regarding `CCOC(=O)c1cccc(N=C(N)N=C(N)N)c1`, the IC50 on Integrin alpha-V/beta-3 is > 200 µM. The same measure, in the same setting: the figure for `N=C(N)NC(=N)Nc1ccc(Cl)cc1Cl` is 66.9 µM. The same measure, in the same setting: the figure for `CSc1ccccc1N=C(N)N=C(N)N` is > 200 µM; for `COc1cc(NS(=O)(=O)c2ccc(NC(=O)COc3ccc(Cl)cc3Cl)cc2)nc(OC)n1` it is 137 µM; for `N=C(N)NC(=N)Nc1ccc(Cl)cc1` [4-CHLOROPHENYLBIGUANIDE] it is 149 µM. For the compound `CCOc1cc(/C=c2\sc3nc4c(C)cccc4n3c2=O)cc(Br)c1OCC(=O)O`, on Integrin alpha-V/beta-3, the IC50 came to 132 µM. On the same count and under the same terms, the figure for `N=C(N)NC(=N)Nc1ccccc1` [PHENYL BIGUANIDE] is > 200 µM; for `COc1cc(/C=C2\C(=O)N(c3ccc(C(=O)O)cc3)N=C2C)ccc1OC(=O)c1ccccc1` it is 143 µM.

`N=C(N)NC(=N)Nc1cccc(Cl)c1` came in with an IC50 against Integrin alpha-V/beta-3 of 191 µM. Take `N=C(N)NC(=N)Nc1ccccc1Cl`: the half-maximal inhibitory concentration (IC50) against Integrin alpha-V/beta-3 was > 200 µM.

Take `CCOc1ccccc1N=C(N)N=C(N)N`: the IC50 at Integrin alpha-V/beta-3 was > 200 µM.

Regarding `NC(N)=NC(N)=Nc1ccc(SC(F)F)cc1`, it took 178 µM to reach half-maximal inhibition against Integrin alpha-V/beta-3 (IC50). `COc1cc(NS(=O)(=O)c2ccc(N/C=C3\C(=O)N(c4ccc(I)cc4)N=C3C)cc2)nc(OC)n1` had an IC50 against Integrin alpha-V/beta-3 of 53.5 µM. The same measure, in the same setting: the figure for `Cc1ccc(Cl)cc1N=C(N)N=C(N)N` is > 200 µM. Broadly, the inhibition is the percentage by which the read-out fell short of the control. Read a high inhibition as strong suppression. As for `N=C(N)NC(=N)Nc1ccc(Cl)c(Cl)c1`, the Activity with M21 [1] came out at 16.7 um; in the assay with M21 [3], 27.8 um; in the assay with M21 [4] it was 8.3 um; in the assay on M21 [5], 1.1 um; in the assay on M21 [11] it was 72.2 um; with M21 [12] it was 38.9 um. Moreover, the outcome in the assay on HUVEC was Active. In addition, on Integrin alpha-V/beta-3, the IC50 worked out at 38.5 µM. For the same compound, the inhibition at 30 µM with M21 [2] was 96.4%; in the assay on M21 [9], 86%. For the same compound, the inhibition at 15 µM came to 73.1% in the assay with M21 [6] and 67.4% with M21 [8]. Further, the inhibition at 7.5 µM with M21 [7] stood at 9.1%; with M21 [10], 39.5%. `O=C(Nc1ccccc1C(=O)O)c1ccc(N2C(=O)c3ccc(Oc4ccc([N+](=O)[O-])cc4)cc3C2=O)cc1`: at Integrin alpha-V/beta-3, inhibition was half-maximal at 180 µM (IC50). Same read-out and setting: the figure for `N=C(N)NC(=N)Nc1ccc(F)c(Cl)c1` is 97.3 µM; for `N=C(N)N=C(N)Nc1cc(Cl)cc(Cl)c1` it is 33.5 µM. On to `N=C(N)NC(=N)Nc1cc(C(F)(F)F)ccc1Cl`, for which the IC50 on Integrin alpha-V/beta-3 came to 127 µM. On Integrin alpha-V/beta-3, `N=C(N)NC(=N)Nc1cc(C(F)(F)F)cc(C(F)(F)F)c1` yielded an IC50 of 39.5 µM.

In the case of `N=C(N)NC(=N)Nc1ccc(SC(F)(F)F)cc1`, at Integrin alpha-V/beta-3, half-maximal inhibition (IC50) required 101 µM. Still for that read-out and setting: the figure for `N=C(N)NC(=N)Nc1cccc(Cl)c1Cl` is 87.3 µM; for `Cn1cnnc1SCC(=O)Nc1ccc(-c2nc3ccc(NC(=O)CSc4nncn4C)cc3o2)c(O)c1` it is 162 µM; for `NC(N)=NC(N)=Nc1cc(Cl)ccc1Cl` it is 100 µM. On the same count and under the same terms, the figure for `CSc1cccc(NC(=N)NC(=N)N)c1` is > 200 µM.
